In data set [1] the test system is Rattus norvegicus. Description: Antiinflammatory activity in rat assessed as inhibition of carrageenan-induced paw edema compound administered orally 1 hr prior challenge relative to phenylbutazone. In kind it is functional. In outline:
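Female rats, 80-90 g, given test agent in "Government diluting fluid" 1 h before carrageenan injection into one hind paw. Rats killed 4 h after dosing; both hind paws excised and weighed. Potency relative to phenylbutazone read from dose-response plots of percent weight increase of inflamed over noninflamed paw. Usually at least three doses, six rats per dose.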
(In general: In the carrageenan paw model, swelling and tenderness develop within hours.)

In data set [2] the test system is Mus musculus. Description: Analgesic activity in mouse assessed as inhibition of phenylquinone-induced writhing administered orally 20 mins prior challenge relative to aspirin. It counts as functional. In outline:
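Male mice, 18-20 g, dosed orally in "Government diluting fluid" vehicle, then given phenylquinone intraperitoneally 20 min later. Writhing observed over the following 10 min. Eight to ten mice per dose. Potency relative to aspirin taken from dose-response plots.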
(Writhing tests count abdominal constrictions after an irritant is injected.)

Data set [3] has as its system Rattus norvegicus. Description: Antiinflammatory activity in rat assessed as inhibition of cotton pellet granuloma at 0.5 to 4 mg/kg/day, po administered for 7 days starting same day of challenge measured on day 7 relative to indomethacin. It counts as functional. In outline: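 Cotton pellet granuloma in rats, by a modification of Meier's method. Vehicle "Government diluting fluid".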

Data set [4] deals with Rattus norvegicus. Description: Antiinflammatory activity in rat arthritis model assessed as inhibition of Freund's adjuvant-induced swelling compound administered orally bid for 17 days starting on day 1 of challenge measured on day 18 relative to naproxen. In kind it is functional.
The test system of data set [5] is Canis familiaris. Description: Toxicity in dog assessed as emesis at 5 mg/kg, po administered as single dose. In kind it is organism-based, Canis lupus familiaris. Further details: dose 5 mg/kg, route oral. As to conditions: in vivo. In outline:
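Dogs given one oral dose (5, 10 or 30 mg/kg). Animals watched for signs of gastrointestinal intolerance, including emesis.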

The species entered for data set [6] is Rattus norvegicus. Description: Toxicity in rat assessed as gastric irritation (erosion) in starved rats. Conditions: in vivo.

On to `O=C(O)Cc1ccc2c(c1)CCc1ccccc1[S+]2[O-]` (racemic), for which the “fold change (FC)” value is reported as “<=0.2” in data set [1] and 0.8 in data set [2].

As for `O=C(O)Cc1ccc2c(c1)SCc1sccc1C2=O`, the “fold change (FC)” value in data set [1] and in data set [2] was 4 throughout.

With `O=C(O)Cc1ccc2c(c1)CCc1ccccc1S2`, the “fold change (FC)” value in data set [1] was found to be 7; in data set [2] it was 3; in data set [3], 0.07; in data set [4], 0.5.

As to `O=C(O)Cc1ccc2c(c1)C(=O)c1ccccc1CS2`, the “fold change (FC)” value in data set [1] is given as 0.3; in data set [2], 1.5.

Regarding `O=C(O)Cc1ccc2c(c1)CC(=O)c1ccccc1S2`, the “fold change (FC)” value is 0.4 in data set [1] and 1 in data set [2].

In the case of `O=C(O)Cc1ccc2c(c1)CCc1ccccc1S2(=O)=O`, the “fold change (FC)” value in data set [1] was found to be 0.4; in data set [2], 1.

With `CC(C(=O)O)c1ccc2c(c1)SCc1sccc1C2=O` (racemic), the “fold change (FC)” value in data set [1] came out at 13; in data set [2], 20.

On to `O=C(O)Cc1ccc2c(c1)C=Cc1ccccc1S2(=O)=O`, for which the “fold change (FC)” value in data set [1] and in data set [2] was 0.4 each time.

As for `O=C(O)Cc1ccc2c(c1)C=Cc1ccccc1O2`, the “fold change (FC)” value in data set [1] is given as less than 0.4; in data set [2], 0.3.

Take `O=C(O)Cc1ccc2c(c1)CC(=O)c1ccccc1O2`: the “fold change (FC)” value in data set [1] was less than 0.6; in data set [2], less than 0.2.

As to `CC(C(=O)O)c1ccc2c(c1)SCc1ccccc1C2=O` (racemic), the “fold change (FC)” value was determined as 115 in data set [1], 20 in data set [2], 2 in data set [3] and 70 in data set [4]. Besides, the Activity result in data set [5] is on record as “Toxic”. The ED50 in data set [6] is 2 mg/kg.

On to `O=C(O)Cc1ccc2c(c1)Sc1ccccc1C(=O)C2`, for which the entries for the “fold change (FC)” value in data set [1] and in data set [2] were 0.4 and 1, respectively.

For `O=C(O)Cc1ccc2c(c1)SCc1ccccc1C2=O` [TIOPINAC], the “fold change (FC)” value in data set [1] turned out to be 40; in data set [2], 14; in data set [3] it was 0.8; in data set [4], 10. Moreover, in data set [5], the Activity entry is on record as “Non-toxic”.

As for `O=C(O)Cc1ccc2c(c1)CCc1ccccc1O2`, the “fold change (FC)” value in data set [1] is 0.4; in data set [2] it was 1.

In the case of `O=C(O)Cc1ccc2c(c1)Sc1ccccc1CC2`, the “fold change (FC)” value in data set [1] was determined as 0.2; in data set [2], 2.

On to `O=C(O)Cc1ccc2c(c1)CSc1ccccc1C2=O`, for which the “fold change (FC)” value in data set [1] and in data set [2] was 1 each time.

For the molecule `C1CCC(NC2CCCCC2)CC1.CC(C(=O)O)c1ccc2c(c1)CSc1ccccc1C2=O` (stereo not given), the “fold change (FC)” value was 2 in data set [1] and 2.5 in data set [2].

In the case of `C1CCC(NC2CCCCC2)CC1.CCC(C(=O)O)c1ccc2c(c1)SCc1ccccc1C2=O` (stereo not given), the “fold change (FC)” value in data set [1] was determined as 20; in data set [2] it was 4.

Consider `O=C(O)Cc1ccc2c(c1)C=Cc1ccccc1S2`, for which the “fold change (FC)” value in data set [1] was 2; in data set [2], less than 1.

Consider `O=C(O)Cc1ccc2c(c1)S(=O)(=O)Cc1ccccc1C2=O`, for which the “fold change (FC)” value was less than 0.2 in data set [1] and 0.2 in data set [2].

Turning to `O=C(O)Cc1ccc2c(c1)SCc1ccccc1C2`, the “fold change (FC)” value in data set [1] came out at 2; in data set [2], 1.

In the case of `O=C(O)Cc1ccc2c(c1)SCc1ccccc1C2O` (racemic), the “fold change (FC)” value in data set [1] was less than 1; in data set [2], less than 0.3.

For the molecule `O=C(O)Cc1ccc2c(c1)[S+]([O-])Cc1ccccc1C2=O` (racemic), the entries for the “fold change (FC)” value in data set [1] and in data set [2] were 0.5 and “<=0.5”, respectively.

Take `C1CCC(NC2CCCCC2)CC1.CC(C(=O)O)c1ccc2c(c1)CCc1ccccc1S2` (racemic): the “fold change (FC)” value came out at 3 in data set [1] and 5 in data set [2].

Turning to `O=C(O)Cc1ccc2c(c1)Sc1ccccc1C=C2`, the “fold change (FC)” value in data set [1] is given as less than 0.2; in data set [2], less than 1.

For the molecule `O=C(O)Cc1cccc2c1SCc1ccccc1C2=O`, in data set [1], the “fold change (FC)” value is on record as less than 0.4.

In general, ED50 refers to the dose at which the effect has come halfway, by size or by number of responders.

These data come from ChEMBL document CHEMBL3244028, “Synthesis and antiinflammatory activity of 6,11-dihydro-11-oxodibenzo[b,e]thiepinalkanoic acids and related compounds” (J Med Chem, 1978).
